ChEMBL document CHEMBL1125615, “A highly specific aldose reductase inhibitor, ethyl 1-benzyl-3-hydroxy-2(5H)-oxopyrrole-4-carboxylate, and its congeners” (J Med Chem, 1991)
“And” between values parts separate entries of the source, which are not always exact repeats. Equal values may be shown once. Each block holds one compound with its values, some of them ahead of it.

Assays:
[1] = target: T1, Aldo-keto reductase family 1 member A1 (Sus scrofa, UniProt P50578); test: (§1) Selectivity ratio measured as the IC50 ratio of aldehyde/aldose reductase values
T1 sequence (P50578 whole entry): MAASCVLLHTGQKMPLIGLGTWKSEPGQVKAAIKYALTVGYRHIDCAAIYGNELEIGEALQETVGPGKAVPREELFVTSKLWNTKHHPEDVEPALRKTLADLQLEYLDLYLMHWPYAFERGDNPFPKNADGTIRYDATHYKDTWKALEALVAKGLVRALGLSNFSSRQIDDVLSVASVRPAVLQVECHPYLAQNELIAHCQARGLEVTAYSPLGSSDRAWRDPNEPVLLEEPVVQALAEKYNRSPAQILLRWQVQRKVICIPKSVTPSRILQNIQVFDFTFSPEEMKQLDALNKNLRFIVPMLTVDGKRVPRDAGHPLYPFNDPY

[2] = target: T2, Aldo-keto reductase family 1 member B1 (Rattus norvegicus, UniProt P07943); test: (§2) Inhibitory activity measured against rat lens aldose reductase using 3-pyridinecarboxaldehyde as substrate
[3] = Inhibitory activity measured against pig kidney aldehyde reductase using 3-pyridinecarboxaldehyde as substrate
Procedure, shortened: (§3)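 Purified rat lens aldose reductase and homogeneous pig kidney aldehyde reductase, assayed in 50 mM K phosphate pH 7.0 with 0.1 mM NADPH and 5 mM 3-pyridinecarboxaldehyde; substrate-started, NADPH loss at 340 nm over 12 min, 25 °C. IC50 by log linear regression; selectivity = aldehyde IC50 / aldose IC50.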

[4] = target: T3, Aldo-keto reductase family 1 member B1 (Homo sapiens, UniProt P15121); test: Inhibitory activity measured in vitro against human placental aldose reductase at a concentration of 10e-5 M
[5] = target: T3, Aldo-keto reductase family 1 member B1; test: In vitro inhibition of human placental aldose reductase.
Procedure, shortened: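 Human placental aldose reductase, partly purified (placentae homogenized in 0.1 M K phosphate pH 7.0 with 5 mM 2-mercaptoethanol, spun 33000g, peak fractions pooled). Assay in 50 mM K phosphate pH 7.1 with 0.4 M ammonium sulfate, 0.067 mM NADPH, 1.0 mM DL-glyceraldehyde; enzyme set to 4 milliunits; NADPH oxidation at 340 nm, 25 °C, 10 min. IC50 by log linear regression.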

[6] = target: T4, Aldo-keto reductase family 1 member A1 (Sus scrofa) (UniProt P50578); test: Inhibitory activity measured against pig kidney aldehyde reductase using 3-pyridinecarboxaldehyde as substrate at 2e-4; conditions: concentration not given here
T4 sequence (whole entry): T1 sequence (P50578 whole entry)
Procedure, shortened: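 Pig kidney aldehyde reductase, purified to homogeneity, was tested at 2 × 10^-4 M inhibitor in 50 mM potassium phosphate pH 7.0 with 0.1 mM NADPH and 5 mM 3-pyridinecarboxaldehyde. The reaction was started with substrate, and NADPH loss was read at 340 nm for 12 min at 25 °C. The value is percent inhibition.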

[7] = organism: Rattus norvegicus; test: Percent inhibition of sorbitol accumulation in rat sciatic nerve was measured; assay type: functional
Procedure, shortened: (§4)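 Streptozotocin 85 mg/kg i.v. at 0 h to induce diabetes in rats; compound 100 mg/kg orally at 4, 7 and 24 h; killed at 27 h. Sorbitol in sciatic nerve or lens compared with untreated diabetic rats, n = 6 per group; Student's t test.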

[8] = Physicochemical property was determined; assay type: ADME
[9] = as §1
Procedure, shortened: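 Ratio of the pig kidney aldehyde reductase IC50 to the rat lens aldose reductase IC50. Both purified enzymes were assayed in 50 mM potassium phosphate pH 7.0 with 0.1 mM NADPH and 5 mM 3-pyridinecarboxaldehyde, started with substrate, reading NADPH loss at 340 nm for 12 min at 25 °C. IC50s came from log-linear regression.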

[10] = organism: Rattus norvegicus; test: Percent inhibition of sorbitol accumulation in rat lens was measured; assay type: functional, Lens of camera-type eye; procedure, shortened: as §4
[11] = as §2; procedure, shortened: as §3
[12] = target: T2, Aldo-keto reductase family 1 member B1; test: Inhibition of rat lens aldose reductase was measured
[13] = Physicochemical property was determined; b=could not be measured; assay type: ADME

SMILES: CCOC(=O)C1=C(O)C(=O)N(C2CCCCC2)C1
- inhibition [4]: 22%

SMILES: CCOC(=O)C1=C(O)C(=O)N(Cc2ccc(Cl)cc2)C1
- IC50 [5]: 310 nM

SMILES: CCOC(=O)C1=C(O)C(=O)N(Cc2ccccc2)C1
- inhibition [6]: 2%
- IC50 [5]: 260 nM
- Inhibition [7]: 51% and 42%

SMILES: CC(C)(C)OC(=O)C1=C(O)C(=O)N(Cc2ccccc2)C1
- inhibition [4]: 27%

SMILES: CCOC(=O)C1=C(O)C(=O)N(Cc2ccco2)C1
- IC50 [5]: 3300 nM

SMILES: CC1CN(Cc2ccccc2)C(=O)C1=O (configuration not stated)
- pKa [8]: 10.6

SMILES: CCOC(=O)C1C(=O)C(=O)NC12CCOc1ccc(F)cc12 (configuration not stated)
- inhibition [6]: 11%
- IC50 [2]: 910 nM
- Selectivity ratio [9]: > 200

SMILES: CCCC(CCC)C(=O)O [VALPROATE SODIUM]
- IC50 [1]: 89000 nM
- IC50 [2]: 380000 nM
- Selectivity ratio [3]: 0.2

SMILES: COc1ccc2c(C(=S)N(C)CC(=O)O)cccc2c1C(F)(F)F [TOLRESTAT]
- IC50 [2]: 29 nM

SMILES: CCOC(=O)C1=C(O)C(=O)N(Cc2ccncc2)C1
- Selectivity ratio [11]: > 1800
- inhibition [6]: 9%
- IC50 [12]: 110 nM
- IC50 [5]: 200 nM
- Inhibition [7]: 28%

SMILES: CCOC(=O)C1=C(O)C(=O)N(Cc2ccccc2Cl)C1
- IC50 [5]: 2300 nM

SMILES: CCOC(=O)C1=C(O)C(=O)N(Cc2ccc(Br)cc2)C1
- IC50 [5]: 500 nM

SMILES: CCOC(=O)C1=C(O)C(=O)N(Cc2ccc(Cl)c(Cl)c2)C1
- IC50 [5]: 240 nM

SMILES: CSC1CN(Cc2ccccc2)C(=O)C1=O (configuration not stated)
- pKa [8]: 7.3

SMILES: CCOC(=O)C1=C(O)C(=O)N([C@@H](C)c2ccccc2)C1
- IC50 [5]: 1200 nM

SMILES: COC(=O)C1=C(O)C(=O)N(Cc2ccccc2)C1
- IC50 [5]: 2600 nM

SMILES: O=C1CCN(Cc2ccccc2)C1=O
- pKa [13]: Could not be measured

Further lines, with some results ahead:

- IC50 [1]: 2000 nM
- IC50 [2]: 28 nM
- Selectivity ratio [3]: 71.4
SMILES: O=C(O)Cc1nn(Cc2ccc(Br)cc2F)c(=O)c2ccccc12 [PONALRESTAT]

- inhibition [4]: 28%
SMILES: CCOC(=O)C1=C(O)C(=O)N(c2ccccc2)C1

- IC50 [1]: 490000 nM
- IC50 [2]: 82000 nM
- Selectivity ratio [3]: 6
SMILES: CC1(S(=O)(=O)O)CC(=O)c2ccccc2C1=O (configuration not stated) [MENADIONE SULFUROUS ACID]

- IC50 [5]: 2500 nM
SMILES: CCOC(=O)C1=C(O)C(=O)N(CCc2ccccc2)C1

- IC50 [5]: 2300 nM
SMILES: CCOC(=O)C1=C(O)C(=O)N(Cc2cccc3ccccc23)C1

- IC50 [5]: 410 nM
SMILES: CCOC(=O)C1=C(O)C(=O)N(Cc2ccc(OC)cc2)C1

- inhibition [4]: 9%
SMILES: CC(C)(C)OC(=O)C1=C(O)C(=O)N(Cc2cccs2)C1
- Inhibition [7]: 37%
- Inhibition [10]: 36%

- IC50 [5]: 840 nM
SMILES: CCOC(=O)C1=C(O)C(=O)N([C@H](C)c2ccccc2)C1

- IC50 [5]: 300 nM
SMILES: CCOC(=O)C1=C(O)C(=O)N(C2c3ccccc3-c3ccccc32)C1

- IC50 [5]: 380 nM
SMILES: CCOC(=O)C1=C(O)C(=O)N(Cc2cccs2)C1

- inhibition [4]: 36%
SMILES: CCOC(=O)C1=C(O)C(=O)N(c2cccc3ccccc23)C1

- IC50 [5]: 1900 nM
SMILES: CCCOC(=O)C1=C(O)C(=O)N(Cc2ccccc2)C1

- IC50 [1]: 27 nM
- IC50 [2]: 300 nM
- Selectivity ratio [3]: 0.1
SMILES: O=C1NC(=O)C2(N1)c1ccccc1-c1ccc(F)cc12 (configuration not stated) [ALCONIL]

- pKa [8]: 5.1
SMILES: CS(=O)(=O)C1CN(Cc2ccccc2)C(=O)C1=O (configuration not stated)

- inhibition [4]: 64%
SMILES: CCOC(=O)C1=C(O)C(=O)N(CC2CCCCC2)C1

- IC50 [1]: 1500 nM
SMILES: CC(/C=C1\SC(=S)N(CC(=O)O)C1=O)=C\c1ccccc1

- IC50 [5]: 440 nM
SMILES: CCOC(=O)C1=C(O)C(=O)N(Cc2ccccn2)C1
